{"source": "ChEMBL document CHEMBL1145811", "about": "“Synthesis and antibacterial activity of a novel series of acylides: 3-O-(3-pyridyl)acetylerythromycin A derivatives” (J Med Chem, 2003)", "assay_type_in_all_cases": "functional", "key": {"[1]": {"test_system": "Haemophilus influenzae", "assay": "In vitro minimum inhibitory concentration for antibacterial activity against Haemophilus influenzae ATCC 33533 (ampicillin-resistant strain that produces beta-lactamase)", "method_in_brief": "(§1)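 Agar dilution MIC determined by the Japan Society of Chemotherapy standard method for aerobic bacteria.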"}, "[2]": {"test_system": "Streptococcus pneumoniae", "assay": "In vitro minimum inhibitory concentration for antibacterial activity against erythromycin-susceptible strain Streptococcus pneumoniae IID553", "method_in_brief": "(§2)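 MIC by agar dilution following the Japan Society of Chemotherapy standard method for aerobic bacteria. S. aureus 209P-JC and S. pneumoniae IID553 are erythromycin-susceptible strains.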"}, "[3]": {"test_system": "Streptococcus pneumoniae", "assay": "In vitro minimum inhibitory concentration for antibacterial activity against Streptococcus pneumoniae 211 (MLSb-resistant strain encoded by the erm(B) gene)", "method_in_brief": "as §1"}, "[4]": {"test_system": "Staphylococcus aureus", "assay": "In vitro minimum inhibitory concentration for antibacterial activity against Staphylococcus aureus SR138 (constitutively MLSb-resistant strain encoded by the erm(A) gene)", "method_in_brief": "as §1"}, "[5]": {"test_system": "Haemophilus influenzae", "assay": "In vitro minimum inhibitory concentration for antibacterial activity against Haemophilus influenzae ATCC 43095 (ampicillin-susceptible strain that does not produce beta-lactamase)", "method_in_brief": "as §1"}, "[6]": {"test_system": "Streptococcus pneumoniae", "assay": "In vitro minimum inhibitory concentration for antibacterial activity against Streptococcus pneumoniae 210 (efflux-resistant strain encoded by the mef(A) gene)", "method_in_brief": "as §1"}, "[7]": {"test_system": "Staphylococcus aureus", "assay": "In vitro minimum inhibitory concentration for antibacterial activity against erythromycin-susceptible strain Staphylococcus aureus […]", "method_in_brief": "as §2"}, "[8]": {"test_system": "Mus musculus", "assay": "Effective dose in vivo, in mouse inoculated intraperitoneally with 1.47*10e3 CFU of erythromycin susceptible strain Streptococcus pneumoniae IID553", "details": "ip", "method_in_brief": "(§3)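 Mouse protection test: mice were infected intraperitoneally with erythromycin-susceptible S. aureus Smith or S. pneumoniae IID553. Compounds were given orally 1 h after inoculation.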"}, "[9]": {"test_system": "Staphylococcus aureus", "assay": "In vitro minimum inhibitory concentration for antibacterial activity against Staphylococcus aureus B1 (inducibly MLSb-resistant strain encoded by the erm(C) gene)", "method_in_brief": "as §1"}, "[10]": {"test_system": "Staphylococcus aureus", "assay": "In vitro minimum inhibitory concentration for antibacterial activity against erythromycin susceptible strain Staphylococcus aureus Smith"}, "[11]": {"test_system": "Streptococcus pneumoniae", "assay": "In vitro minimum inhibitory concentration for antibacterial activity against erythromycin susceptible strain Streptococcus pneumoniae IID553"}, "[12]": {"test_system": "Mus musculus", "assay": "Effective dose in vivo, in mouse inoculated intraperitoneally with 5.80*10e7 CFU of erythromycin susceptible strain Staphylococcus aureus Smith", "details": "ip", "method_in_brief": "as §3"}}}
{"smiles": "CC[C@H]1OC(=O)[C@H](C)[C@@H](OC(=O)Cc2ccc([N+](=O)[O-])cc2)[C@H](C)[C@@H](O[C@@H]2O[C@H](C)C[C@H](N(C)C)[C@H]2O)[C@@](C)(OC)C[C@@H](C)C(=O)[C@H](C)[C@@H](O)[C@]1(C)O", "values": [{"measurement": "MIC", "setting": "[1]", "value": 50, "unit": "µg/mL"}, {"measurement": "MIC", "setting": "[2]", "value": 0.2, "unit": "µg/mL"}, {"measurement": "MIC", "setting": "[3]", "value": "> 100", "unit": "µg/mL"}, {"measurement": "MIC", "setting": "[4]", "value": "> 100", "unit": "µg/mL"}, {"measurement": "MIC", "setting": "[5]", "value": 50, "unit": "µg/mL"}, {"measurement": "MIC", "setting": "[6]", "value": 0.2, "unit": "µg/mL"}, {"measurement": "MIC", "setting": "[7]", "value": 0.2, "unit": "µg/mL"}, {"measurement": "ED50", "setting": "[8]", "value": 39.1, "unit": "mg/kg"}, {"measurement": "MIC", "setting": "[9]", "value": 0.39, "unit": "µg/mL"}, {"measurement": "MIC", "setting": "[10]", "value": 0.39, "unit": "µg/mL"}, {"measurement": "MIC", "setting": "[11]", "value": 0.1, "unit": "µg/mL"}]}
{"smiles": "CC[C@H]1OC(=O)[C@H](C)[C@@H](OC(=O)Cc2cccnc2)[C@H](C)[C@@H](OC2O[C@H](C)C[C@H](N(C)C)[C@H]2O)[C@@](C)(OC)C[C@@H](C)/C(=N\\O)[C@H](C)[C@H]2OC(=O)O[C@@]21C", "note": "(stereo not given in full)", "values": [{"measurement": "MIC", "setting": "[1]", "value": 6.25, "unit": "µg/mL"}, {"measurement": "MIC", "setting": "[2]", "value": 0.025, "unit": "µg/mL"}, {"measurement": "MIC", "setting": "[3]", "value": "> 100", "unit": "µg/mL"}, {"measurement": "MIC", "setting": "[4]", "value": "> 100", "unit": "µg/mL"}, {"measurement": "MIC", "setting": "[5]", "value": 3.13, "unit": "µg/mL"}, {"measurement": "MIC", "setting": "[6]", "value": 0.1, "unit": "µg/mL"}, {"measurement": "MIC", "setting": "[7]", "value": 0.2, "unit": "µg/mL"}, {"measurement": "ED50", "setting": "[8]", "value": 47.4, "unit": "mg/kg"}, {"measurement": "ED50", "setting": "[12]", "value": 27.6, "unit": "mg/kg"}, {"measurement": "MIC", "setting": "[9]", "value": 0.39, "unit": "µg/mL"}, {"measurement": "MIC", "setting": "[10]", "value": 0.39, "unit": "µg/mL"}, {"measurement": "MIC", "setting": "[11]", "value": 0.025, "unit": "µg/mL"}]}
{"smiles": "CC[C@H]1OC(=O)[C@H](C)[C@@H](OC(=O)Cc2cccnc2)[C@H](C)[C@@H](OC2O[C@H](C)C[C@H](N(C)C)[C@H]2O)[C@@](C)(O)C[C@@H](C)/C(=N\\O)[C@H](C)[C@H]2OC(=O)O[C@@]21C", "note": "(stereo not given in full)", "values": [{"measurement": "MIC", "setting": "[1]", "value": 3.13, "unit": "µg/mL"}, {"measurement": "MIC", "setting": "[2]", "value": 0.025, "unit": "µg/mL"}, {"measurement": "MIC", "setting": "[3]", "value": "> 100", "unit": "µg/mL"}, {"measurement": "MIC", "setting": "[4]", "value": "> 100", "unit": "µg/mL"}, {"measurement": "MIC", "setting": "[5]", "value": 3.13, "unit": "µg/mL"}, {"measurement": "MIC", "setting": "[6]", "value": 0.1, "unit": "µg/mL"}, {"measurement": "MIC", "setting": "[7]", "value": 0.39, "unit": "µg/mL"}, {"measurement": "ED50", "setting": "[8]", "value": 142, "unit": "mg/kg"}, {"measurement": "ED50", "setting": "[12]", "value": 51.6, "unit": "mg/kg"}, {"measurement": "MIC", "setting": "[9]", "value": 0.39, "unit": "µg/mL"}, {"measurement": "MIC", "setting": "[10]", "value": 0.2, "unit": "µg/mL"}, {"measurement": "MIC", "setting": "[11]", "value": 0.025, "unit": "µg/mL"}]}
{"smiles": "CC[C@H]1OC(=O)[C@H](C)[C@@H](OC(=O)Cc2cccnc2)[C@H](C)[C@@H](OC2O[C@H](C)C[C@H](N(C)C)[C@H]2O)[C@@](C)(OC)C[C@@H](C)C(=O)[C@H](C)[C@@H](O)[C@]1(C)O", "note": "(stereo not given in full)", "values": [{"measurement": "MIC", "setting": "[1]", "value": 12.5, "unit": "µg/mL"}, {"measurement": "MIC", "setting": "[2]", "value": 0.39, "unit": "µg/mL"}, {"measurement": "MIC", "setting": "[3]", "value": "> 100", "unit": "µg/mL"}, {"measurement": "MIC", "setting": "[4]", "value": "> 100", "unit": "µg/mL"}, {"measurement": "MIC", "setting": "[5]", "value": 12.5, "unit": "µg/mL"}, {"measurement": "MIC", "setting": "[6]", "value": 0.39, "unit": "µg/mL"}, {"measurement": "MIC", "setting": "[7]", "value": 0.78, "unit": "µg/mL"}, {"measurement": "ED50", "setting": "[8]", "value": 40.8, "unit": "mg/kg"}, {"measurement": "ED50", "setting": "[12]", "value": 9.57, "unit": "mg/kg"}, {"measurement": "MIC", "setting": "[9]", "value": 1.56, "unit": "µg/mL"}, {"measurement": "MIC", "setting": "[10]", "value": 0.78, "unit": "µg/mL"}, {"measurement": "MIC", "setting": "[11]", "value": 0.2, "unit": "µg/mL"}]}
{"smiles": "CC[C@H]1OC(=O)[C@H](C)[C@@H](OC(=O)Cc2cccc([N+](=O)[O-])c2)[C@H](C)[C@@H](OC2O[C@H](C)C[C@H](N(C)C)[C@H]2O)[C@@](C)(OC)C[C@@H](C)C(=O)[C@H](C)[C@@H](O)[C@]1(C)O", "note": "(stereo not given in full)", "values": [{"measurement": "MIC", "setting": "[1]", "value": 25, "unit": "µg/mL"}, {"measurement": "MIC", "setting": "[2]", "value": 0.1, "unit": "µg/mL"}, {"measurement": "MIC", "setting": "[3]", "value": "> 100", "unit": "µg/mL"}, {"measurement": "MIC", "setting": "[4]", "value": "> 100", "unit": "µg/mL"}, {"measurement": "MIC", "setting": "[5]", "value": 25, "unit": "µg/mL"}, {"measurement": "MIC", "setting": "[6]", "value": 0.2, "unit": "µg/mL"}, {"measurement": "MIC", "setting": "[7]", "value": 0.2, "unit": "µg/mL"}, {"measurement": "MIC", "setting": "[9]", "value": 0.78, "unit": "µg/mL"}]}
